Test results taken from ChEMBL document CHEMBL3997768, “The synthesis and antistaphylococcal activity of dehydroabietic acid derivatives: modifications at C12 and C7” (2017).
Converted amounts (≈) assume the structure as drawn. The source made the active and inactive calls. How the calls were made is not given here.

Experiments:
Assay type in all cases: functional
[1] = test system: Staphylococcus aureus; test: Antibacterial activity against Staphylococcus aureus Newman after 18 hrs by two fold serial dilution method
Procedure, shortened: (§1)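 Strains were grown overnight at 37 °C in TSB without antibiotic, diluted 1000-fold, and grown 2–3 h to A600 0.6. They were then diluted 1:400 in fresh TSB. Compounds in DMSO were two-fold serially diluted to a final 0.39–50 and mixed with an equal volume of bacteria. A600 was read after 18 h. MIC is the lowest concentration inhibiting growth. Triplicate; vancomycin and tetracycline were positive controls.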

[2] = test system: Escherichia coli; test: Antibacterial activity against Escherichia coli AB1157 at 50 ug/ml after 18 hrs by two fold serial dilution method; procedure, shortened: as §1
[3] = test system: Staphylococcus aureus; test: Antibacterial activity against aminoglycosides/tetracycline-resistant Staphylococcus aureus NRS-1 after 18 hrs by two fold serial dilution method; conditions: NRS-1, 18 h
Procedure, shortened: (§2)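 Strains grown overnight at 37 °C in TSB without antibiotic. Cultures were diluted 1000-fold, grown at 37 °C for 2–3 h to A600 0.6, then diluted 1:400 in fresh TSB. Equal volumes of bacteria and two-fold serial DMSO dilutions (final 0.39–50) were mixed. A600 was read after 18 h. MIC was the lowest concentration inhibiting growth. Run in triplicate, with vancomycin and tetracycline controls.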

[4] = test system: Staphylococcus aureus; test: Antibacterial activity against erythromycin-resistant Staphylococcus aureus NRS-70 after 18 hrs by two fold serial dilution method; conditions: NRS-70, 18 h; procedure, shortened: as §2
[5] = test system: Staphylococcus aureus; test: Antibacterial activity against oxacillin/tetracycline-resistant Staphylococcus aureus NRS-100 after 18 hrs by two fold serial dilution method; conditions: NRS-100, 18 h; procedure, shortened: as §2
[6] = test system: Staphylococcus aureus; test: Antibacterial activity against gentamicin-resistant Staphylococcus aureus NRS-108 after 18 hrs by two fold serial dilution method; conditions: NRS-108, 18 h; procedure, shortened: as §2
[7] = test system: Staphylococcus aureus; test: Antibacterial activity against linezolid-resistant Staphylococcus aureus NRS-271 containing phage type E-MRSA after 18 hrs by two fold serial dilution method; conditions: NRS-271, 18 h; procedure, shortened: as §2

| SMILES | MIC [1] | Activity [2] | MIC [3] | MIC [4] | MIC [5] | MIC [6] | MIC [7] |
| --- | --- | --- | --- | --- | --- | --- | --- |
| CC(C)c1cc2c(cc1Br)[C@@]1(C)CCC[C@@](C)(C(=O)O)[C@@H]1C/C2=N\OCCNC(=O)c1ccco1 | 36.7 to 45.8 µM (≈ 20 to 25 µg/mL) | inactive | – | – | – | – | – |
| CN(C)[C@@H]1C(O)=C(C(N)=O)C(=O)[C@@]2(O)C(O)=C3C(=O)c4c(O)cccc4[C@@](C)(O)[C@H]3C[C@@H]12 [TETRACYCLINE] | < 2.16 µM | – | > 56.2 µM | < 7.04 µM | < 7.04 µM | < 7.04 µM | < 7.04 µM |
| CC(C)c1cc2c(cc1Br)[C@@]1(C)CCC[C@@](C)(C(=O)O)[C@@H]1C/C2=N\OCCNC(=O)c1cccs1 | > 89 µM | inactive | – | – | – | – | – |
| CC(C)c1cc2c(cc1Br)[C@@]1(C)CCC[C@@](C)(C(=O)O)[C@@H]1C/C2=N\OCCCNC(=O)Cc1cccc(C(F)(F)F)c1 | 1.92 to 3.84 µM (≈ 1.25 to 2.5 µg/mL) | inactive | > 19.2 µM | 1.92 to 2.39 µM (≈ 1.25 to 1.56 µg/mL) | 3.84 to 4.8 µM (≈ 2.5 to 3.13 µg/mL) | 2.39 to 3.84 µM (≈ 1.56 to 2.5 µg/mL) | 2.39 to 3.84 µM (≈ 1.56 to 2.5 µg/mL) |
| CC(C)c1cc2c(cc1Br)[C@@]1(C)CCC[C@@](C)(C(=O)O)[C@@H]1C/C2=N\OCCCNC(=O)c1ccsc1 | 17.4 µM (≈ 10 µg/mL) | inactive | – | – | – | – | – |
| CC(C)c1cc2c(cc1Br)[C@@]1(C)CCC[C@@](C)(C(=O)O)[C@@H]1C/C2=N\OCCCNC(=O)c1ccccc1 | 8.78 µM (≈ 5 µg/mL) | inactive | – | – | – | – | – |
| CC(C)c1cc2c(cc1Br)[C@@]1(C)CCC[C@@](C)(C(=O)O)[C@@H]1C/C2=N\OCCCNC(=O)c1c(F)c(F)c(F)c(F)c1F | 5.69 to 7.58 µM (≈ 3.75 to 5 µg/mL) | inactive | – | – | – | – | – |
| CC(C)c1cc2c(cc1Br)[C@@]1(C)CCC[C@@](C)(C(=O)O)[C@@H]1C/C2=N\OCCCNC(=O)c1ccc(Br)s1 | 1.91 to 3.82 µM (≈ 1.25 to 2.5 µg/mL) | inactive | > 19.1 µM | 2.38 to 3.82 µM (≈ 1.56 to 2.5 µg/mL) | 4.78 µM (≈ 3.13 µg/mL) | 2.38 to 3.82 µM (≈ 1.56 to 2.5 µg/mL) | 2.38 to 3.82 µM (≈ 1.56 to 2.5 µg/mL) |
| CC(C)c1cc2c(cc1Br)[C@@]1(C)CCC[C@@](C)(C(=O)O)[C@@H]1C/C2=N\OCCCNC(=O)c1cccs1 | > 86.9 µM | inactive | – | – | – | – | – |
| Cc1ccc(C(=O)NCCCO/N=C2\C[C@H]3[C@](C)(C(=O)O)CCC[C@]3(C)c3cc(Br)c(C(C)C)cc32)s1 | 6.36 to 8.48 µM (≈ 3.75 to 5 µg/mL) | inactive | – | – | – | – | – |
| CC(C)c1cc2c(cc1Br)[C@@]1(C)CCC[C@@](C)(C(=O)O)[C@@H]1C/C2=N\OCCNC(=O)c1ccc[nH]1 | 5.75 to 9.18 µM (≈ 3.13 to 5 µg/mL) | inactive | – | – | – | – | – |
| CC(C)c1cc2c(cc1Br)[C@@]1(C)CCC[C@@](C)(C(=O)O)[C@@H]1C/C2=N\OCCNC(=O)c1ccccc1F | 13.1 to 17.4 µM (≈ 7.5 to 10 µg/mL) | inactive | – | – | – | – | – |
| CC(C)c1cc2c(cc1Br)[C@@]1(C)CCC[C@@](C)(C(=O)O)[C@@H]1C/C2=N\OCCCNC(=O)c1ccc[nH]1 | 4.48 µM (≈ 2.5 µg/mL) | inactive | 5.6 µM (≈ 3.13 µg/mL) | 2.79 to 4.48 µM (≈ 1.56 to 2.5 µg/mL) | 2.79 to 4.48 µM (≈ 1.56 to 2.5 µg/mL) | 2.79 to 4.48 µM (≈ 1.56 to 2.5 µg/mL) | 2.79 to 4.48 µM (≈ 1.56 to 2.5 µg/mL) |
| COc1ccccc1C(=O)NCCO/N=C1\C[C@H]2[C@](C)(C(=O)O)CCC[C@]2(C)c2cc(Br)c(C(C)C)cc21 | 8.54 to 10.7 µM (≈ 5 to 6.25 µg/mL) | inactive | – | – | – | – | – |
| CC(C)c1cc2c(cc1Br)[C@@]1(C)CCC[C@@](C)(C(=O)O)[C@@H]1C/C2=N\OCCNC(=O)c1ccc(C(F)(F)F)cc1 | 5.02 to 8.02 µM (≈ 3.13 to 5 µg/mL) | inactive | – | – | – | – | – |
| CC(C)c1cc2c(cc1Br)[C@@]1(C)CCC[C@@](C)(C(=O)O)[C@@H]1C/C2=N\OCCCNC(=O)c1ccccc1C(F)(F)F | 7.84 to 9.8 µM (≈ 5 to 6.25 µg/mL) | inactive | – | – | – | – | – |
| CC(C)c1cc2c(cc1Br)[C@@]1(C)CCC[C@@](C)(C(=O)O)[C@@H]1C/C2=N\OCCCNC(=O)c1ccccc1F | 8.51 to 10.6 µM (≈ 5 to 6.25 µg/mL) | inactive | – | – | – | – | – |
| CC(C)c1cc2c(cc1Br)[C@@]1(C)CCC[C@@](C)(C(=O)O)[C@@H]1C/C2=N\OCCNC(=O)c1ccccc1C(F)(F)F | 10 to 20.1 µM (≈ 6.25 to 12.5 µg/mL) | inactive | – | – | – | – | – |
| CC(C)c1cc2c(cc1Br)[C@@]1(C)CCC[C@@](C)(C(=O)O)[C@@H]1C/C2=N\OCCCNC(=O)c1cc2ccccc2[nH]1 | > 41.1 µM | inactive | – | – | – | – | – |
| CC(C)c1cc2c(cc1Br)[C@@]1(C)CCC[C@@](C)(C(=O)O)[C@@H]1C/C2=N\OCCNC(=O)Cc1ccccc1 | 17.6 µM (≈ 10 µg/mL) | inactive | – | – | – | – | – |
| CC(C)c1cc2c(cc1Br)[C@@]1(C)CCC[C@@](C)(C(=O)O)[C@@H]1C/C2=N\OCCNC(=O)c1ccsc1 | > 89 µM | inactive | – | – | – | – | – |
| CC(C)c1cc2c(cc1Br)[C@@]1(C)CCC[C@@](C)(C(=O)O)[C@@H]1C/C2=N\OCCCNC(=O)C1CC1 | 56.2 to 75 µM (≈ 30 to 40 µg/mL) | inactive | – | – | – | – | – |
